# Measured values taken from PMC5161541 (Nuclear medicine and biology, 2016).
# Where two headings read alike, the source gives them in different places.
# Key:
# [1] = target: sites labeled by [125I]-E-IA-BF-PIPZE (σ1 receptors) (Mus musculus, UniProt O55242); assay type: binding
# [2] = target: T1, σ1 receptors (Mus musculus, UniProt O55242); conditions: 100 μmol / kg, i.p.; cited from earlier work
# [3] = target: T1, σ1 receptors; assay: In vivo specific binding and blocking by pretreatment with σ receptor ligands; conditions: for adverse effects or abnormal behaviors: mice
# [4] = target: T1, σ1 receptors; assay: Regional brain distribution with blocking pretreatments; assay type: in vivo, CD-1 mouse; conditions: 2.5 μmol / kg i.v., 60 min, nine regions
# [5] = target: T2, σ2 receptors (Mus musculus, UniProt Q8VD00); assay: Competition binding against [3H]-DTG with PTZ mask in mouse brain membranes
# T2 sequence (Q8VD00 1-176): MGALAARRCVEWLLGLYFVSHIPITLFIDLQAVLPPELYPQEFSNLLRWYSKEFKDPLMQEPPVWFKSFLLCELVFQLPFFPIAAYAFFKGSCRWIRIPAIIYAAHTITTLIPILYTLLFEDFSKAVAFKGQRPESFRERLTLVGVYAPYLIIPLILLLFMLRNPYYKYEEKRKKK
# [6] = target: Kappa (κ) opioid receptor (Cavia porcellus, UniProt P41144); assay: Secondary site spot test, [3H]-U69593; assay type: binding, guinea pig
# [7] = target: DAT (Mus musculus, UniProt Q61327); assay: Secondary site spot test, [125I]-RTI-121; assay type: binding
# [8] = target: SERT (Mus musculus, UniProt Q60857); assay: Secondary site spot test, [3H]-Paroxetine; assay type: binding
# [9] = target: T1, σ1 receptors; assay: Competition binding against [3H]-PTZ in mouse brain membranes
# [10] = target: Delta (δ) opioid receptor (Mus musculus, UniProt P32300); assay: Secondary site spot test, [3H]-Naltrindole; assay type: binding
# [11] = target: NET (Mus musculus, UniProt O55192); assay: Secondary site spot test, [3H]-Nisoxetine; assay type: binding
# [12] = target: Mu (μ) opioid receptor (Cavia porcellus, UniProt A0ACM8Q262); assay: Secondary site spot test, [3H]-DAMGO; assay type: binding, guinea pig
# [13] = target: vesicular acetylcholine transporter (VAChT); conditions: read-out: apparent affinity for VAChT in vitro; cited from earlier work
# [14] = system: σ1 receptors; conditions: cited from earlier work
# [15] = target: cannabinoid receptor type 2 (CB2); conditions: cited from earlier work
# [16] = system: cerebral σ1 receptors; conditions: over 30 h, SPECT; cited from earlier work
# [17] = target: T1, σ1 receptors; assay type: binding
# [18] = TCA protein precipitation assay of plasma protein binding; assay type: in vitro ADME, mouse; conditions: for Protein Binding: mouse plasma, 37 °C, 30 min, TCA precipitation, n = 9
# In short: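 Radioiodinated test compound incubated in commercial mouse plasma at 37 °C for 30 min. Proteins then precipitated with cold 10% TCA / 5% HCl to measure protein-bound radioactivity.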
# [19] = Radiometabolite analysis of tissue extracts and urine by HPLC; assay type: in vivo, CD-1 mouse; conditions: for Radiometabolites Whole Brain, 60 min: mouse, in vivo
# In short: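 Organs from i.v.-dosed mice, given more radioactivity than in pharmacokinetic studies, counted and homogenized in methanol/acetonitrile/water containing DTG (100 μM). Homogenates centrifuged, with a radioactivity balance taken for extracts and pellets. Extracts diluted with water and filtered (0.45 μm) for radio-HPLC. Urine only diluted with mobile phase and filtered.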
# [20] = target: T1, σ1 receptors; assay: Calculated binding potential; conditions: single trial, protein assumed 5% of brain tissue
# In short: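 The Scatchard Y-intercept, as Bound/Free in (fmol/mg protein)/nM from the in vitro mouse brain membrane saturation experiment, was converted to tissue-concentration units assuming protein is 5% of brain tissue. This gave binding potential for a single trial.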
# [21] = Temporal biodistribution after i.v. radioligand in CD-1 mice; assay type: in vivo, CD-1 mouse
# In short: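 Radioligand given i.v. to male CD-1 mice, with tissues sampled from 5 min to 24 h. Uptake expressed as %ID/g. Clearance half-lives from heart and lung obtained by monoexponential decay fitting.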
# [22] = Lipophilicity, shake-flask n-octanol / buffer pH 7.4; assay type: physicochemical
# In short: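 Shake-flask method: radiolabeled test compound partitioned between equal volumes of n-octanol and aqueous buffer pH 7.4, each presaturated with the other. Vortexed, then centrifuged. Each layer sampled in duplicate or triplicate and counted. Counts normalized per g or per mL, and the concentration ratio converted to Log D7.4.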
# [23] = target: T1, σ1 receptors; assay: "Hot" saturation binding in mouse brain membranes
# In short: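 "Hot" saturation: mouse brain membranes incubated with increasing radioligand concentrations until steady-state binding. Non-specific binding determined in parallel at each concentration with a competing non-radioactive ligand. Specific binding fitted by nonlinear regression to the one-site mass-action equation to give Kd and Bmax. Bound/Free expressed as (fmol/mg protein)/nM for the Scatchard plot. Single experiment.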
# [24] = 0.1 nM [125I]-E-IA-BF-PIPZE, 37 °C, 180 min, means ± SEM (n = 3 – 6)
# [25] = Cheng-Prusoff, 0.1 nM [125I]-E-IA-BF-PIPZE, means ± SEM (n = 3 – 6)
# [26] = listed as [^125I]-E-IA-BF-PIPZE
# [27] = 15 min, defined by BD1063 5 μmol / kg i.v.
# T1 sequence (O55242 whole entry): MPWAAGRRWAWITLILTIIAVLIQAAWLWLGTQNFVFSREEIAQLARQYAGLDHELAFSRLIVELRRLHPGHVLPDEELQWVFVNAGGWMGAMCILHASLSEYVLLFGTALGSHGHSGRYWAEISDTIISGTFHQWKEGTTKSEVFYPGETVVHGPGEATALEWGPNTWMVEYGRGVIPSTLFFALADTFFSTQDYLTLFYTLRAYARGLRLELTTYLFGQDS
# Chain of sites labeled by [125I]-E-IA-BF-PIPZE (σ1 receptors) (O55242 whole entry): as above
# Chain of Mu (μ) opioid receptor (A0ACM8Q262 1-400): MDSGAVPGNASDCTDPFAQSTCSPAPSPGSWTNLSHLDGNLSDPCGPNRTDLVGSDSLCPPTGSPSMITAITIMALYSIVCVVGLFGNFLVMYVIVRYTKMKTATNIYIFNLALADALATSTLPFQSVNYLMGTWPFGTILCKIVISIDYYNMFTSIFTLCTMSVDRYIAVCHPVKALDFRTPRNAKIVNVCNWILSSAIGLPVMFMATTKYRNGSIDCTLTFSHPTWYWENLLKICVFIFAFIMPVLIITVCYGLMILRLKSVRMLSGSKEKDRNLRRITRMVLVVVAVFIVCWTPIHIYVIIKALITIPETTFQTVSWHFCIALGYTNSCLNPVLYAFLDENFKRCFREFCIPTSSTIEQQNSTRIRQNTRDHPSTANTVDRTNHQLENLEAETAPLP
# Chain of SERT (Q60857 whole entry): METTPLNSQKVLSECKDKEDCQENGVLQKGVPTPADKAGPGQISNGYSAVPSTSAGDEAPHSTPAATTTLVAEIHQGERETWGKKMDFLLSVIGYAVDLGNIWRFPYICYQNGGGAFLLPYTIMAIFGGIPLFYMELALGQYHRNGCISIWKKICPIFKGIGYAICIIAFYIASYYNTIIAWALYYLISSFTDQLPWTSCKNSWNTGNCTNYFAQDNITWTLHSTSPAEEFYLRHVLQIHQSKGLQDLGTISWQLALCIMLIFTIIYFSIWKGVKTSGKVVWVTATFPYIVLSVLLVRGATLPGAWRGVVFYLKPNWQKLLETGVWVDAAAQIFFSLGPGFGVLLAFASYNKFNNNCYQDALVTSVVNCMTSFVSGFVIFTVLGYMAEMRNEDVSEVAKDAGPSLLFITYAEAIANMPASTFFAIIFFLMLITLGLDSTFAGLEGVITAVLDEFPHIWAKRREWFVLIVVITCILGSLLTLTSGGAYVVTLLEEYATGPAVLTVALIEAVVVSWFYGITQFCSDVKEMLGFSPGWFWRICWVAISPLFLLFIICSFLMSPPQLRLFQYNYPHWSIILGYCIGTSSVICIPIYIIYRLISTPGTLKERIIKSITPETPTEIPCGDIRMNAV
# Chain of Delta (δ) opioid receptor (P32300 whole entry): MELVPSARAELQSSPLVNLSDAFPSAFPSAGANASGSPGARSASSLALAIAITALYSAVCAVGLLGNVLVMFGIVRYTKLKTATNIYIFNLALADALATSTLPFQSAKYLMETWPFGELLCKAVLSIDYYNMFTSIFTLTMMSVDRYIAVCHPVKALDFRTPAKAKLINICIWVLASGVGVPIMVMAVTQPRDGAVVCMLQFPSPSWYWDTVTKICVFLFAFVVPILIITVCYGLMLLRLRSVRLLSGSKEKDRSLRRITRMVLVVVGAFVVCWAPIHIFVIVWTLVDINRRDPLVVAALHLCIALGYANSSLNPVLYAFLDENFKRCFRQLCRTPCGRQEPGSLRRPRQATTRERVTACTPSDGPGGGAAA
# Chain of DAT (Q61327 whole entry): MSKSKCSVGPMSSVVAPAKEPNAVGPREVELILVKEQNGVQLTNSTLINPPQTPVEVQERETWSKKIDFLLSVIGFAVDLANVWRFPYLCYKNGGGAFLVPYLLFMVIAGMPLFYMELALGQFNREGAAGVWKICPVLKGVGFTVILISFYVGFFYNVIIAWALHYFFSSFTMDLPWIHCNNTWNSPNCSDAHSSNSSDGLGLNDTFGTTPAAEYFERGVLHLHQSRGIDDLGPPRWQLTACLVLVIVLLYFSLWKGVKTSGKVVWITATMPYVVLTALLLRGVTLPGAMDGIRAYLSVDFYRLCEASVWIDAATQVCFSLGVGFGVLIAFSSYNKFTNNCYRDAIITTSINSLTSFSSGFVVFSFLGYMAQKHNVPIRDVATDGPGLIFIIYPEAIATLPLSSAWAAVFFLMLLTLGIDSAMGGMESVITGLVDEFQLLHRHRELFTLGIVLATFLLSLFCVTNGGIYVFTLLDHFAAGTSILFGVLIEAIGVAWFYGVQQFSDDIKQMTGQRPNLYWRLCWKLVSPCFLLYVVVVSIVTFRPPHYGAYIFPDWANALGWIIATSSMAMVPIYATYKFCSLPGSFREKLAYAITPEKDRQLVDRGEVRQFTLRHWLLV
# Chain of Kappa (κ) opioid receptor (P41144 whole entry): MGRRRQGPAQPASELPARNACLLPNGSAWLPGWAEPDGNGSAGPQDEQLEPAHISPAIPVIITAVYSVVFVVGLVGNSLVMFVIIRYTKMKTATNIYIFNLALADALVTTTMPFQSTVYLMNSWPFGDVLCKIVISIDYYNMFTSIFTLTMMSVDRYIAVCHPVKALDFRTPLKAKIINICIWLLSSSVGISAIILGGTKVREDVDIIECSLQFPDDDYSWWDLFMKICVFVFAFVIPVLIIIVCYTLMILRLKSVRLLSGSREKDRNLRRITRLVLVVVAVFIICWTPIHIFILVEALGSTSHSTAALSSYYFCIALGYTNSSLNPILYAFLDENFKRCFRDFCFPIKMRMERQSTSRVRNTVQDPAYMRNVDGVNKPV
# Chain of NET (O55192 whole entry): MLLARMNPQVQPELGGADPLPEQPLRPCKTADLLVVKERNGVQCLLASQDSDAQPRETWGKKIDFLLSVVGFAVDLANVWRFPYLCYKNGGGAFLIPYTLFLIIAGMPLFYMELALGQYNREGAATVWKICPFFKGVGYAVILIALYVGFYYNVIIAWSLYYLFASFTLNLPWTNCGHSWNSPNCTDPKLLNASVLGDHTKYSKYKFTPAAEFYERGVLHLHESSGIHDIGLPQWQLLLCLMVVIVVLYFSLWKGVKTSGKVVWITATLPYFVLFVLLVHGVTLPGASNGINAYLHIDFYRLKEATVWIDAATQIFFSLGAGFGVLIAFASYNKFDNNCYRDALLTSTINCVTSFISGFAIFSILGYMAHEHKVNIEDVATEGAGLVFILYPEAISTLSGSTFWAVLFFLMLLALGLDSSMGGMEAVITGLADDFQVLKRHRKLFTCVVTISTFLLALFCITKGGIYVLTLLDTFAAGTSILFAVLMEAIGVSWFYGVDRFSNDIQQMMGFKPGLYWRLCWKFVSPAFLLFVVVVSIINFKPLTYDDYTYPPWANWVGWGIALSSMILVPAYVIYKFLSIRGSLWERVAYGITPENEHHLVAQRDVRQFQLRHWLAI
structure (smiles),measurement,setting,value
"CC(C)=CCN1CC[C@]2(C)c3cc(O)ccc3C[C@H]1[C@H]2C [(+)-Pentazocine, (+)-pentazocine]",Hill (nH),[1]; means ± SEM (n = 3 – 6),0.9 ± 0.1
COC(=O)[C@H]1[C@@H](OC(=O)c2ccccc2)C[C@@H]2CC[C@H]1N2C [(−)-cocaine],inhibition of [125I]-E-IA-DM-PE-PIPZE uptake,[2],50%
CN1CCN(CCc2ccc(Cl)c(Cl)c2)CC1 [BD1063],adverse effects or abnormal behaviors,[3]; 2.5 μmol / kg i.v.,No adverse effects or abnormal behaviors
same,radioactivity in the blood after pretreatment,"[3]; 60 min, blocker 2.5 μmol / kg i.v.",0.76 ± 0.04 %ID / g
same,IC50,[1]; [24],13.6 ± 0.7 nM
same,Ki,[1]; [25],9.6 ± 0.5 nM
same,Hill (nH),[1]; means ± SEM (n = 3 – 6),1.3 ± 0.1
"COc1cc2c(cc1OC)CN(CCCCNC(=O)c1cc(Br)cc(OC)c1OC)CC2 [Br-Mach, reference compound]",reduction of radioligand uptake across brain regions,[4],minimal but statistically significant
same,decrease of radioligand uptake in brain,"[3]; 2.5 μmol / kg i.v., 60 min",14%
same,decrease of radioligand uptake in heart,"[3]; 2.5 μmol / kg i.v., 60 min",15%
same,decrease of radioligand uptake in muscle,"[3]; 2.5 μmol / kg i.v., 60 min",24%
same,"inhibition of radioligand uptake in spleen, kidney, lung or liver","[3]; 2.5 μmol / kg i.v., 60 min",did not inhibit
same,adverse effects or abnormal behaviors,[3]; 2.5 μmol / kg i.v.,No adverse effects or abnormal behaviors
same,IC50,[1]; [24],9850 ± 807 nM
same,Ki,[1]; [25],6390 ± 524 nM
same,Hill (nH),[1]; means ± SEM (n = 3 – 6),1.1 ± 0.2
"Cc1ccccc1NC(=N)Nc1ccccc1C [DTG, ditolylguanidine]",IC50,[1],209 ± 14 nM
same,Ki,[1],114 ± 7 nM
same,Hill (nH),[1]; means ± SEM (n = 3 – 6),1.0 ± 0.1
"I/C=C/CN1CCN(CCc2ccc3c(c2)CCO3)CC1 [E-IA-BF-PE-PIPZE, (E)-1-(2-(2,3-dihydrobenzofuran-5-yl)ethyl)-4-(iodoallyl)piperazine]",Ki,[5],74.5 ± 4.44 nM
same,IC50,[6],> 5000 nM
same,inhibition at 5 µM,"[6]; read-out: inhibition of specific radioligand binding, κ",≤ 50%
same,IC50,[7],> 10000 nM
same,inhibition at 10 µM,"[7]; read-out: inhibition of specific radioligand binding, DAT",≤ 50%
same,IC50,[8],> 10000 nM
same,inhibition at 10 µM,"[8]; read-out: inhibition of specific radioligand binding, SERT",≤ 50%
same,reduction of radioligand uptake across brain regions,[4],over 92%
same,adverse effects or abnormal behaviors,[3]; 2.5 μmol / kg i.v.,No adverse effects or abnormal behaviors
same,IC50,[1],1.7 ± 0.2 nM
same,Ki,[1],1.1 ± 0.1 nM
same,Hill (nH),[1]; means ± SEM (n = 3 – 6),1.0 ± 0.1
same,Ki,[9],0.43 ± 0.03 nM
same,Hill slope,[9]; [3H]-PTZ competition,−1.23 ± 0.04
same,Selectivity: σ2/σ1 (Ki ratio),[9]; σ2 Ki / σ1 Ki,173
same,IC50,[10],> 5000 nM
same,inhibition at 5 µM,"[10]; read-out: inhibition of specific radioligand binding, δ",≤ 50%
same,IC50,[11],> 10000 nM
same,inhibition at 10 µM,"[11]; read-out: inhibition of specific radioligand binding, NET",≤ 50%
same,IC50,"[12]; read-out: IC50 Mu, [3H]-DAMGO 0.6 nM, guinea pig membranes",> 5000 nM
same,inhibition at 5 µM,"[12]; read-out: inhibition of specific radioligand binding, μ",≤ 50%
"COc1ccc(CCN2CCN(CCCc3ccccc3)CC2)cc1OC [SA4503, 1-[2-(3,4-dimethoxyphenyl)ethyl]-4-(3-phenylpropyl)piperazine]",Ki,[13],50 nM
COc1ccc(CCN2CCN(CCCc3ccccc3)CC2)cc1 [YZ-067],σ1 receptor affinity relative to SA4503,[14],improved affinity
CCCCCCC(C)(C)c1ccc([C@@H]2C[C@H](O)CC[C@H]2CCCO)c(O)c1 [[^3H]-CP55940],Kd,[15],1.5 nM
"N#Cc1ccc(OCC2CCN(CC=CI)CC2)cc1 [[^123I]-TPCNE, [^123I]-1-(iodopropen-2-yl)-4-[(4-cyanophenoxy)methyl]piperidine]",Ki,[14]; read-out: apparent affinity (Ki) for σ1 sites in vitro,0.67 nM
"N#Cc1ccc(OCC2CCN(CC=C[123I])CC2)cc1 [[^123I]-TPCNE, [^123I]-1-(iodopropen-2-yl)-4-[(4-cyanophenoxy)methyl]piperidine]",clearance from human brain,[16],no clearance
"I/C=C/CN1CCN(CCc2ccc3c(c2)CCO3)CC1 [[^125I]-E-IA-BF-PE-PIPZE, [^125I]-(E)-1-(2-(2,3-dihydrobenzofuran-5-yl)ethyl)-4-(iodoallyl)piperazine]",Ki,"[9]; read-out: Sigma-1 Ki, [3H]-PTZ, mouse brain membranes, mean ± SEM, n = 4",0.43 nM
same,Kd,"[17]; read-out: kinetically determined Kd (koff / kon), from rate constants",0.042 nM
"[125I]/C=C/CN1CCN(CCc2ccc3c(c2)CCO3)CC1 [[^125I]-E-IA-BF-PE-PIPZE, [^125I]-(E)-1-(2-(2,3-dihydrobenzofuran-5-yl)ethyl)-4-(iodoallyl)piperazine]",increase of protein binding with respect to [125I]-E-IA-DM-PE-PIPZE,[18],50%
same,Protein Binding,[18],71 ± 0.3%
same,Protein Binding,[18]; [26],71.2 ± 0.3%
same,specific radioligand binding in brain,[3]; [27],75%
same,specific radioligand binding in heart,[3]; [27],87%
same,specific radioligand binding in lung,[3]; [27],87%
same,specific radioligand binding in muscle,[3]; [27],61%
same,"radioactivity in the blood, controls","[3]; 60 min, saline-treated control group",0.38 ± 0.09 %ID / g
same,"Non-Specific binding Whole Brain, 30 min","[3]; mouse, in vivo, 0.5 h",0.89 %ID /g
same,"Specific binding Whole Brain, 30 min","[3]; mouse, in vivo, 0.5 h",4.90 %ID /g
same,"Non-Specific binding Whole Brain, 60 min","[3]; mouse, in vivo, 1 h",0.60 %ID /g
same,"Specific binding Whole Brain, 60 min","[3]; mouse, in vivo, 1 h",5.38 %ID /g
same,"Non-Specific binding Whole Brain, 240 min","[3]; mouse, in vivo, 4 h",0.34 %ID /g
same,"Specific binding Whole Brain, 240 min","[3]; mouse, in vivo, 4 h",4.14 %ID /g
same,"Specific / Non-Specific Whole Brain, 30 min",[3]; ratio of %ID /g values,5.5
same,"Specific / Non-Specific Whole Brain, 60 min",[3]; ratio of %ID /g values,9.0
same,"Specific / Non-Specific Whole Brain, 240 min",[3]; ratio of %ID /g values,12
same,"Specific / Non-Specific Whole Brain, 240 min","[3]; ratio of %ID /g values, listed as [^125I]-E-IA-BF-PIPZE",12.2
same,"extractable radioactivity, liver",[19]; 60 min,80%
same,urinary radioactivity as polar metabolites,[19]; 60 min,99%
same,radioactivity in brain tissue from intact radioligand,"[19]; 60 min, 100 μCi i.v.",About 99%
same,"Radiometabolites Whole Brain, 60 min",[19],1%
same,"Radiometabolites Whole Brain, 60 min",[19]; [26],1%
same,Binding Potential (BP),[20],97
same,kobs,"[17]; 0.16 nM radioligand, 37 °C",0.016 ± 0.002 min⁻¹
same,time to steady-state binding,"[17]; 0.16 nM radioligand, 37 °C",~180 min
same,koff,"[17]; 0.16 nM radioligand, 37 °C, haloperidol-initiated dissociation",5.5e-05 ± 5e-06 s⁻¹
same,blood level,[21]; 5 min,0.31 ± 0.03 %ID / g
same,radioactivity in the eye,[21]; 5 min,2.01 ± 0.13 %ID / g
same,brain uptake,"[21]; 5 min, i.v., mean ± SD",6.14 ± 0.94 %ID / g
same,peak brain uptake,"[21]; 15 min, i.v., mean ± SD",6.56 ± 1.23 %ID / g
same,brain uptake,[21]; 4 h,4.48 ± 0.22 %ID / g
same,blood level,[21]; 24 h,0.08 ± 0.01 %ID / g
same,brain uptake,[21]; 24 h,0.76 ± 0.091 %ID / g
same,clearance t½ from lung,"[21]; monoexponential decay, r^2 0.88",1.73 h
same,clearance t½ from heart,"[21]; monoexponential decay, r^2 0.90",1.98 h
same,initial whole brain uptake,"[21]; mouse, in vivo",> 6 % injected dose / g
same,"uptake in heart relative to brain, higher by","[21]; mouse, in vivo",50%
same,uptake in lung compared to brain,"[21]; mouse, in vivo",5 fold
same,fold higher lipophilicity than [125I]-E-IA-DM-PE-PIPZE,[22],2.8 fold
same,Log D7.4,"[22]; n-octanol / buffer pH 7.4, n = 5",2.69 ± 0.28
same,Bound / Free Y-intercept,"[23]; (fmol / mg protein) / nM, single experiment",1942
same,fold higher affinity from rate constants compared to saturation binding,[23]; Kd 0.042 nM vs […],5.7 fold
same,fold higher σ1 receptor affinity than [125I]-E-IA-DM-PE-PIPZE,"[23]; measured Kd, mouse brain membranes",16 fold
same,Bmax,"[23]; mouse brain membranes, 37 °C, 180 min, four trials, listed as [^125I]-E-IA-BF-PIPZE",472 ± 13 fmol / mg protein
